Legend:
[1] = organism: Cavia porcellus; test: Percent inhibition of LTC4-induced contraction in guinea pig parenchymal strip test, at a concentration of 100 uM; assay type: functional
In short: (§1)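 Guinea pig lung parenchymal strips were held in a tissue bath. Repeated 1 μM histamine challenges gave a control response used to normalize all later responses. Compounds were first checked at 30 μM alone for intrinsic activity. After preincubation (usually 5 min), strips were challenged with 0.2 nM LTC4. Inhibition of the contraction was scored, and 20% or less counted as ineffective.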

[2] = biological target: T1, Polyunsaturated fatty acid 5-lipoxygenase (Rattus norvegicus) (UniProt P12527); test: IC50 for inhibition of rat neutrophil 5-lipoxygenase (5-LO)
T1 sequence (whole entry): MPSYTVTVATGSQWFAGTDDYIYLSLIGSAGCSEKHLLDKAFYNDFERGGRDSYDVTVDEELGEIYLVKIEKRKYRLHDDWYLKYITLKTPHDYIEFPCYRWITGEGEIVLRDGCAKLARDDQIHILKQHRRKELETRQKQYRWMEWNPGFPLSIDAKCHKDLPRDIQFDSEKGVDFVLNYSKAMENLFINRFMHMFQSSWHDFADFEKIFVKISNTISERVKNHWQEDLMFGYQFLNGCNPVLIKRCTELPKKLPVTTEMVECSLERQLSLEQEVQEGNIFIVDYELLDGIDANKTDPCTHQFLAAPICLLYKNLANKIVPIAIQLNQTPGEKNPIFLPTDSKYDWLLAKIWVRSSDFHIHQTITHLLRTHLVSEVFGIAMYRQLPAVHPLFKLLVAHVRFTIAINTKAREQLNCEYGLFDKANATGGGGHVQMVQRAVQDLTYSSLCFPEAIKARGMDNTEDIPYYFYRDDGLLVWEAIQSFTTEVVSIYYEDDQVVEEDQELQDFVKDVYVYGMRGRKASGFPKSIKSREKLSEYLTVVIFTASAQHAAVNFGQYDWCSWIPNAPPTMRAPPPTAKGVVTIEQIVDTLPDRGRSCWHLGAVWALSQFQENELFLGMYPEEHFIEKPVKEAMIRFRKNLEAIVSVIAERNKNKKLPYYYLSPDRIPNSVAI

[3] = biological target: T2, Polyunsaturated fatty acid 5-lipoxygenase (Rattus norvegicus, UniProt P12527); test: Inhibition of rat neutrophil 5- Lipoxygenase (5-LO),; settings: read-out: I50
T2 sequence (P12527 whole entry): T1 sequence (whole entry)
In short: (§2)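 Approximately 2 × 10^6 glycogen-elicited rat neutrophils in buffer were incubated for 3 min with 4 μM [14C]arachidonic acid and 0.8 μM calcium ionophore A23187. Net 5-HETE was taken as the cell-containing control minus the buffer-only blank. […] Each assay was run in triplicate.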

[4] = organism: Cavia porcellus; test: Percent inhibition of LTC4-induced contraction in guinea pig parenchymal strip test, at a concentration of 30 uM; assay type: functional; in short: as §1
[5] = organism: Cavia porcellus; test: Percent inhibition of LTC4-induced contraction in guinea pig parenchymal strip test, at a concentration of 20 uM; assay type: functional; in short: as §1
[6] = biological target: T2, Polyunsaturated fatty acid 5-lipoxygenase; test: Inhibition of rat neutrophil 5- Lipoxygenase (5-LO); settings: read-out: I50
In short: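 Approximately 2 × 10^6 glycogen-elicited rat neutrophils in buffer were incubated for 3 min with 4 μM [14C]arachidonic acid and 0.8 μM calcium ionophore A23187. Net 5-HETE was taken as the cell-containing control minus the buffer-only blank. Each assay was run in triplicate.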

[7] = organism: Cavia porcellus; test: Percent inhibition of LTC4-induced contraction in guinea pig parenchymal strip test, at a concentration of 15 uM; assay type: functional; in short: as §1
[8] = organism: Cavia porcellus; test: Percent inhibition of LTC4-induced contraction in guinea pig parenchymal strip test, at a concentration of 10 uM; assay type: functional; in short: as §1
[9] = organism: Cavia porcellus; test: Percent inhibition of LTC4-induced contraction in guinea pig parenchymal strip test, at a concentration of 9 uM; assay type: functional; in short: as §1
[10] = organism: Cavia porcellus; test: Percent inhibition of LTC4-induced contraction in guinea pig parenchymal strip test, at a concentration of 12 uM; assay type: functional; in short: as §1
[11] = organism: Cavia porcellus; test: Percent inhibition of LTC4-induced contraction in guinea pig parenchymal strip test, at a concentration of 19 uM; assay type: functional; in short: as §1
[12] = organism: Cavia porcellus; test: Percent inhibition of LTC4-induced contraction in guinea pig parenchymal strip test, at a concentration of 8 uM; assay type: functional; in short: as §1
[13] = organism: Cavia porcellus; test: Percent inhibition of LTC4-induced contraction in guinea pig parenchymal strip test, at a concentration of 22 uM,; assay type: functional; in short: as §1
[14] = biological target: T1, Polyunsaturated fatty acid 5-lipoxygenase (Rattus norvegicus); test: Percent inhibition of rat neutrophil 5- Lipoxygenase (5-LO) at 100 uM; in short: as §2
[15] = organism: Cavia porcellus; test: Percent inhibition of LTC4-induced contraction in guinea pig parenchymal strip test, at a concentration of 3.6 uM; assay type: functional; in short: as §1
[16] = organism: Cavia porcellus; test: Percent inhibition of LTC4-induced contraction in guinea pig parenchymal strip test, at a concentration of 40 uM; assay type: functional; in short: as §1

Row | Compound | IC50 [2] | inhibition at 30 µM [4] | also measured
1 | CCCCCC(O)c1cccc(OCc2cccc(C(=O)O)c2)c1 (centres undefined) |  | 30% | IC50 [3]: 20.5 µM
2 | CCCC/C=C/c1ccc(OCc2cccc(C(=O)OC)c2)cc1 | > 100 µM | 26% | 
3 | CCCCC(C)(C)C(=O)c1cccc(OCc2ccccc2)c1 |  | 11% | IC50 [3]: 7.5 µM
4 | CCCCC(O)c1cccc(OCc2ccccc2CO)c1 (centres undefined) |  |  | IC50 [6]: 4 µM; inhibition at 15 µM [7]: 50%
5 | CCCCCC(OC1CCCCO1)c1cccc(OCc2cccc(C(=O)OC)c2)c1 (centres undefined) | 23 µM | 0% | 
6 | CCCCCC(O)c1cccc(OCc2cccc(C#N)c2)c1 (centres undefined) | 17 µM |  | inhibition at 10 µM [8]: 3%
7 | CCCCC(OC1CCCCO1)c1cccc(OCc2ccccc2C(=O)OC)c1 (centres undefined) | 14 µM |  | 
8 | CCCCC(C)C(O)c1cccc(OCc2ccccc2)c1 (centres undefined) | 3 µM | 0% | 
9 | CCCCCC(O)c1cccc(Oc2ccc3ccccc3n2)c1 (centres undefined) | 0.35 µM | 26% | 
10 | CCCCCC(O)c1cccc(OCc2cccc(C(=O)O)n2)c1 (centres undefined) |  | 50% | IC50 [3]: 5 µM
11 | CCCC/C=C(/C)c1ccccc1OCc1cccc(C(=O)OC)c1 | 5 µM | 7% | 
12 | CCCCCC(=O)c1cccc(OCc2cccc(C#N)c2)c1 |  | -30% | IC50 [6]: 6 µM
13 | CCCC/C=C\c1cccc(OCc2ccc3ccccc3n2)c1 | > 10 µM |  | inhibition at 12 µM [10]: 50%
14 | CCCCCC(C)(O)c1cccc(OCc2ccc3ccccc3n2)c1 (centres undefined) |  |  | IC50 [6]: 0.13 µM; inhibition at 8 µM [12]: 50%
15 | CCCCCC(C)(O)c1cccc(OCc2ccccn2)c1 (centres undefined) |  |  | IC50 [6]: 0.43 µM; inhibition at 22 µM [13]: 50%
16 | CCCCC(C)(C)C(O)c1cccc(OCc2ccccc2)c1 (centres undefined) | 2.5 µM |  | 
17 | CCCCCC(=O)c1cccc(OCc2ccccc2)c1 | 2 µM |  | inhibition at 100 µM [1]: 50%

Row | Compound | IC50 [2] | inhibition at 30 µM [4] | also measured
18 | CCCCC[C@H](O)/C=C/C=C\C/C=C\C/C=C\CCCC(=O)O [ICOMUCRET] |  |  | IC50 [6]: 1.45 µM
19 | CCCCCC(NC)c1cccc(OCc2ccccc2)c1 (centres undefined) | 22 µM | 50% | 
20 | CCCCCC(O)c1cccc(OCc2ccc3ccccc3c2)c1 (centres undefined) | 5 µM | 10% | 
21 | CCCCC(O)c1cccc(OCc2ccccc2C(=O)OC)c1 (centres undefined) | 2.5 µM | 35% | 
22 | CCCCC(C)(C)C(O)c1cccc(OCc2cccc(C(=O)OC)c2)c1 (centres undefined) |  | 0% | IC50 [6]: 2 µM
23 | CCCCCC(O)c1cccc(OCc2cccc(C(=O)OC)c2)c1 (centres undefined) |  | 20% | IC50 [3]: 1 µM
24 | CCCCCC(O)c1cccc(O)c1 (centres undefined) |  |  | inhibition [14]: 43%
25 | CCCCCC(O)c1cccc(OCc2cccc(C(=O)OC)n2)c1 (centres undefined) |  |  | IC50 [6]: 1.9 µM
26 | CCCCCC(O)c1cccc(OCc2ccc3ccccc3n2)c1 (centres undefined) [REV-5901] |  |  | inhibition at 3.6 µM [15]: 50%
27 | CCCCCC(=O)c1cccc(OCc2cccc(C(N)=O)c2)c1 | 0.6 µM | 5% | 
28 | CCCCCC(=O)c1cccc(OCc2ccc3ccccc3n2)c1 |  |  | IC50 [6]: 0.37 µM; inhibition at 20 µM [5]: 50%
29 | CCCCCC(C)(O)c1cccc(OCc2ccccc2)c1 (centres undefined) | 1 µM | 10% | 
30 | CCCCCC(OC)c1cccc(OCc2cccc(C(=O)OC)c2)c1 (centres undefined) | 10 µM | 22% | 
31 | CCCCC(C)(C)C(C)(O)c1cccc(OCc2ccccc2)c1 (centres undefined) | 2.4 µM | 10% | 
32 | CCCCCC(OC(C)=O)c1cccc(OCc2cccc(C(=O)OC)c2)c1 (centres undefined) | 5 µM | 5% | 
33 | CCCCCC(O)c1cccc(OCc2cccc(C(F)(F)F)c2)c1 (centres undefined) |  | 10% | IC50 [6]: 4 µM

The next lines start with results.

Row | IC50 [2] | Compound | inhibition at 30 µM [4] | also measured
34 | 2.7 µM | CCCCCC(O)c1cccc(OCc2ccncc2)c1 (centres undefined) |  | inhibition at 100 µM [1]: 50%
35 | 45 µM | CCCCCC(=O)c1cccc(/C=C\c2ccccc2)c1 | -20% | 
36 | 0.6 µM | CCCCCC(O)c1cccc(OCc2ccccc2C(=O)OC)c1 (centres undefined) | 23% | 
37 | 30 µM | CCCCCC(O)c1cccc(OCc2ccccc2C(=O)O)c1 (centres undefined) |  | inhibition at 20 µM [5]: 50%
38 | 4.5 µM | CCCCCC(O)c1cccc(/C=C/c2ccccc2)c1 (centres undefined) | 12% | 
39 | 2.7 µM | CCCCCC(O)c1cccc(OCc2cccnc2)c1 (centres undefined) |  | inhibition at 9 µM [9]: 50%
40 | 3.2 µM | CCCCCC(O)c1ccccc1OCc1cccc(C(=O)OC)c1 (centres undefined) |  | inhibition at 20 µM [5]: 50%
41 | 3.2 µM | CCCCCC(O)c1cccc(OCc2ccc(C(=O)OC)cc2)c1 (centres undefined) |  | inhibition at 10 µM [8]: 0%
42 | 30 µM | CCCCCC(O)c1cccc(OCc2cccc(C#N)n2)c1 (centres undefined) |  | inhibition at 10 µM [8]: 36%
43 | 4 µM | CCCCCC(O)c1cccc(OCc2cccc(C=O)c2)c1 (centres undefined) |  | 
44 | 36 µM | CCCCCC(O)c1cccc(OCc2cccc(CN)c2)c1 (centres undefined) | 0% | 
45 | 10 µM | CCCCC(O)c1cccc(OCc2ccccc2C(=O)O)c1 (centres undefined) |  | inhibition at 19 µM [11]: 50%
46 | 1.2 µM | CCCCCC(O)c1cccc(Oc2ccccc2)c1 (centres undefined) | 50% | 
47 | 4.8 µM | CCCCCC(O)c1cccc(OCc2ccc(OCC(=O)OC)cc2)c1 (centres undefined) |  | 
48 | 2.7 µM | CCCCCC(O)c1cccc(OCc2ccccc2)c1 (centres undefined) |  | inhibition at 100 µM [1]: 10%
49 | 2 µM | CCCCCC(O)c1cccc(OCc2cccc(C(N)=O)c2)c1 (centres undefined) |  | inhibition at 10 µM [8]: 0%
50 | 0.5 µM | CCCCCC(O)c1cccc(OCc2ccccn2)c1 (centres undefined) | 37% | 
51 | 6.7 µM | CCCCCC(O)c1cccc(COc2ccccc2)c1 (centres undefined) | 19% | 
52 | 21 µM | CCCCCC(O)c1cccc(OCc2ccc(C(=O)O)cc2)c1 (centres undefined) | 22% | 
53 | > 100 µM | CCCCCC(=O)c1cccc(/C=C/c2ccccc2)c1 | 0% | 
54 | 5.8 µM | CCCCCC(O)c1cccc(OCc2cccc(CC(=O)OC)c2)c1 (centres undefined) | 19% | 
55 | 2.5 µM | CCCCCC(O)c1cccc(OCc2cccc(CC(=O)O)c2)c1 (centres undefined) |  | inhibition at 40 µM [16]: 50%
56 | 6.4 µM | CCCCCC(O)c1cccc(/C=C\c2ccccc2)c1 (centres undefined) | 5% | 

Source: ChEMBL document CHEMBL1123859, “Substituted arylmethyl phenyl ethers. 1. A novel series of 5-lipoxygenase inhibitors and leukotriene antagonists” (J Med Chem, 1987)
